Active and inactive are the calls of the source. The rule behind the calls is not given here.
Columns and labels:
Format in all cases: functional, organism-based
[1] = test system: Staphylococcus aureus; assay: Bactericidal activity against Staphylococcus aureus ATCC 29213 at 12 ug/ml after 6 hrs by time kill assay
Procedure, shortened: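 Time-kill: an overnight S. aureus ATCC 29213 culture was diluted 1:10,000 in Mueller-Hinton broth and grown 2 h (early exponential) or 5 h (late exponential) at 37 °C and 225 rpm. Cells were then exposed in tubes under the same conditions. At intervals, aliquots were pelleted, resuspended in PBS, serially diluted tenfold, plated on agar overnight, and counted as CFU/mL. Biological replicates were run.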

[2] = test system: Escherichia coli; assay: Ratio of MIC for Escherichia coli ATCC 25922 after 20 serial passages to MIC for Escherichia coli ATCC 25922
Procedure, shortened: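 Sub-MIC serial passaging: after an initial broth microdilution MIC, cells grown at MIC/2 were transferred into a new MIC assay after each 24 h incubation, for 20 passages. MIC was plotted against days to follow resistance development. Passaging controls were norfloxacin for S. aureus and colistin for E. coli.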

[3] = test system: Escherichia coli; assay: Bactericidal activity against Escherichia coli ATCC 25922 at 12 after 6 hrs by time kill assay

For CN[C@H](CC(C)C)C(=O)N[C@H]1C(=O)N[C@@H](CC(N)=O)C(=O)N[C@H]2C(=O)N[C@H]3C(=O)N[C@H](C(=O)N[C@H](C(=O)O)c4cc(O)cc(O)c4-c4cc3ccc4O)[C@H](O)c3ccc(c(Cl)c3)Oc3cc2cc(c3O[C@@H]2O[C@H](CO)[C@@H](O)[C@H](O)[C@H]2O[C@H]2C[C@](C)(N)[C@H](O)[C@H](C)O2)Oc2ccc(cc2Cl)[C@H]1O, the Activity [1] was “inactive”.

With COLISTIN the Ratio [2] was 32.

With CO[C@@]1(NC(=O)[C@H](C(=O)O)c2ccc(O)cc2)C(=O)N2C(C(=O)O)=C(CSc3nnnn3C)CO[C@@H]21 the Activity [3] was “inactive”.
